≈ marks a conversion by molar mass, not a printed value. Calls of active or inactive are those of the source. No cut-off for these calls is given here.
Experiments:
Staphylococcus aureus [1] = test: Antibacterial activity against methicillin-resistant Staphylococcus aureus 33829 infected in in vitro pharmacokinetic model assessed as time required to 99.9% killing at 1500 mg, iv every 8 hrs using 10^6 CFU/ml inoculum; assay type: functional
Summary of the method: (§1)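 Single-compartment dilutional in vitro PK model, 10% Mueller-Hinton broth, 37°C, stirred, dilution 132 ml/h. […] Inoculum 10^6 CFU/ml (added 45 min pre-dose) or 10^8 CFU/ml (run overnight). Viable counts by spiral plating, beta-lactamase neutralization, detection limit 10^2 CFU/ml. At least triplicate.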

Staphylococcus aureus [2] = test: Antibacterial activity against methicillin-resistant Staphylococcus aureus 33815 infected in in vitro pharmacokinetic model assessed as reduction in viable count at 750 mg, iv every 8 hrs measured after 24 hrs using 10^6 CFU/ml inoculum; assay type: functional
Summary of the method: (§2)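 Single-compartment dilutional in vitro PK model, 37°C, stirred, in 10% Mueller-Hinton broth. […] Inoculum 10^6 CFU/ml from a 24-h plate culture was added 45 min before dosing. Viable counts by spiral plating on nutrient agar with β-lactamase neutralization. Log change was taken from time 0; detection limit 10^2 CFU/ml; at least triplicate.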

Staphylococcus aureus [3] = test: Antibacterial activity against methicillin-resistant Staphylococcus aureus 33827 in in vitro pharmacokinetic model assessed as viable count at 6 times of MIC; assay type: functional
Summary of the method: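 Population analysis before drug exposure (time 0). Model samples were plated on nutrient agar without drug and with tomopenem at 2×, 4× and 6× MIC (10% MHB MIC), and growth was recorded as log CFU/ml. Detection limit 2 log10.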

Staphylococcus aureus [4] = test: Antibacterial activity against methicillin-resistant Staphylococcus aureus 33921 assessed as viable count at 2 times of MIC after 24 hrs using 10^6 CFU/ml inoculum; assay type: functional, organism-based
Staphylococcus aureus [5] = test: T>MIC for 2-log drop in count in methicillin-resistant Staphylococcus aureus 33829 in in vitro pharmacokinetic model after 24 hrs using 10^6 CFU/ml inoculum; assay type: functional
Staphylococcus aureus [6] = test: Antibacterial activity against methicillin-resistant Staphylococcus aureus 33921 infected in in vitro pharmacokinetic model assessed as reduction in viable count at 1500 mg, iv every 8 hrs measured after 12 hrs using 10^6 CFU/ml inoculum; assay type: functional; summary of the method: as §1
Staphylococcus aureus [7] = test: Antibacterial activity against methicillin-resistant Staphylococcus aureus 33922 infected in in vitro pharmacokinetic model assessed as reduction in viable count at 750 mg, iv every 8 hrs measured after 48 hrs using 10^8 CFU/ml inoculum; assay type: functional
Staphylococcus aureus [8] = test: T>MIC for 3-log drop in count in methicillin-sensitive Staphylococcus aureus 5956 in in vitro pharmacokinetic model after 24 hrs using 10^6 CFU/ml inoculum; assay type: functional
Summary of the method: (§3)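 Dose-ranging: 7–13 simulated regimens per strain giving T>MIC of 0–100% (MIC from 10% MHB), at 106 or 10^8 CFU/ml as stated.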

Staphylococcus aureus [9] = test: Antibacterial activity against methicillin-sensitive Staphylococcus aureus 5956 infected in in vitro pharmacokinetic model assessed as time required to 99.9% killing at 750 mg, iv every 8 hrs using 10^6 CFU/ml inoculum; assay type: functional
Staphylococcus aureus [10] = test: Antibacterial activity against methicillin-resistant Staphylococcus aureus 33827 infected in in vitro pharmacokinetic model assessed as reduction in viable count at 1500 mg, iv every 8 hrs measured after 36 hrs using 10^6 CFU/ml inoculum; assay type: functional; summary of the method: as §1
Staphylococcus aureus [11] = test: Antibacterial activity against methicillin-sensitive Staphylococcus aureus 5956 infected in in vitro pharmacokinetic model assessed as reduction in viable count at 1500 mg, iv every 8 hrs measured after 24 hrs using 10^6 CFU/ml inoculum; assay type: functional
Staphylococcus aureus [12] = test: T>MIC for 4-log drop in count in methicillin-sensitive Staphylococcus aureus 5956 in in vitro pharmacokinetic model after 24 hrs using 10^6 CFU/ml inoculum; assay type: functional; summary of the method: as §3
Staphylococcus aureus [13] = test: Antibacterial activity against methicillin-resistant Staphylococcus aureus 33829 in in vitro pharmacokinetic model assessed as viable count at 6 times of MIC; assay type: functional
Summary of the method: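 Preexposure population analysis: time-zero model samples plated on nutrient agar without drug and with drug at multiples of the 10% broth MIC. Growth reported as log CFU/ml, detection limit 2 log10.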

Staphylococcus aureus [14] = test: Antibacterial activity against methicillin-resistant Staphylococcus aureus 33921 infected in in vitro pharmacokinetic model assessed as reduction in viable count at 750 mg, iv every 8 hrs measured after 48 hrs using 10^6 CFU/ml inoculum; assay type: functional
Staphylococcus aureus [15] = test: AUBKC (0 to 48 hrs) in methicillin-resistant Staphylococcus aureus 33922 infected in in vitro pharmacokinetic model at 1500 mg, iv every 8 hrs using 10^8 CFU/ml inoculum; assay type: functional
Summary of the method: (§4)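 Single-compartment dilutional in vitro PK model at 37°C in 10% Mueller-Hinton broth, stirred, flow 132 ml/h. […] Inoculum 10^6 CFU/ml added 45 min before dosing, or 10^8 CFU/ml run overnight. Viable counts with β-lactamase neutralisation. AUBKC by log-linear trapezoidal rule, at least triplicate.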

Staphylococcus aureus [16] = test: Antibacterial activity against methicillin-resistant Staphylococcus aureus 33827 assessed as viable count at 4 times of MIC after 24 hrs using 10^6 CFU/ml inoculum; assay type: functional, organism-based
Staphylococcus aureus [17] = test: Antibacterial activity against methicillin-resistant Staphylococcus aureus 33815 infected in in vitro pharmacokinetic model assessed as reduction in viable count at 1500 mg, iv every 8 hrs measured after 36 hrs using 10^6 CFU/ml inoculum; assay type: functional; summary of the method: as §2
Staphylococcus aureus [18] = test: Antibacterial activity against methicillin-resistant Staphylococcus aureus 33827 assessed as viable count at 4 times of MIC after 48 hrs using 10^6 CFU/ml inoculum; assay type: functional, organism-based
Staphylococcus aureus [19] = test: Antibacterial activity against methicillin-sensitive Staphylococcus aureus 5956 assessed as viable count at 4 times of MIC after 48 hrs using 10^6 CFU/ml inoculum; assay type: functional, organism-based
Staphylococcus aureus [20] = test: T>MIC for 2-log drop in count in methicillin-resistant Staphylococcus aureus 33827 in in vitro pharmacokinetic model after 24 hrs using 10^6 CFU/ml inoculum; assay type: functional
Staphylococcus aureus [21] = test: Antibacterial activity against methicillin-resistant Staphylococcus aureus 33922 infected in in vitro pharmacokinetic model assessed as time required to 99% killing at 750 mg, iv every 8 hrs using 10^8 CFU/ml inoculum; assay type: functional
Staphylococcus aureus [22] = test: Antibacterial activity against methicillin-resistant Staphylococcus aureus 33921 infected in in vitro pharmacokinetic model assessed as reduction in viable count at 1500 mg, iv every 8 hrs measured after 36 hrs using 10^6 CFU/ml inoculum; assay type: functional; summary of the method: as §1
Staphylococcus aureus [23] = test: Antibacterial activity against methicillin-sensitive Staphylococcus aureus 5956 infected in in vitro pharmacokinetic model assessed as time required to 99.9% killing at 1500 mg, iv every 8 hrs using 10^6 CFU/ml inoculum; assay type: functional
Serum = test: Drug level in human serum at 1400 mg; assay type: ADME, cell-free
Staphylococcus aureus [24] = test: Antibacterial activity against methicillin-resistant Staphylococcus aureus 33922 in in vitro pharmacokinetic model assessed as viable count at 2 times of MIC; assay type: functional
Staphylococcus aureus [25] = test: AUBKC (0 to 24 hrs) in methicillin-resistant Staphylococcus aureus 33829 infected in in vitro pharmacokinetic model at 1500 mg, iv every 8 hrs using 10^6 CFU/ml inoculum; assay type: functional; summary of the method: as §4
Staphylococcus aureus [26] = test: Antibacterial activity against methicillin-resistant Staphylococcus aureus 33827 by 10% MH broth method; assay type: functional
Summary of the method: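 Broth dilution MIC per CLSI, run in 10% Mueller-Hinton broth at nondoubling dilutions.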

C[C@@H](O)[C@H]1C(=O)N2C(C(=O)O)=C(S[C@H]3C[C@@H](C(=O)N4CC[C@H](NC(=O)CNC(=N)N)C4)N(C)C3)[C@H](C)[C@H]12 [TOMOPENEM]
Time (Staphylococcus aureus [1]): 12 h
log10CFU/ml (Staphylococcus aureus [2]): 4.2
log10CFU/ml (Staphylococcus aureus [3]): <2
Activity (Staphylococcus aureus [4]): inactive
fT>MIC (Staphylococcus aureus [5]): 20.8%
log10CFU/ml (Staphylococcus aureus [6]): 3
log10CFU/ml (Staphylococcus aureus [7]): 5.8
fT>MIC (Staphylococcus aureus [8]): 10.1%
Time (Staphylococcus aureus [9]): 6 h
log10CFU/ml (Staphylococcus aureus [10]): 4
log10CFU/ml (Staphylococcus aureus [11]): 4.4
fT>MIC (Staphylococcus aureus [12]): 12.8%
log10CFU/ml (Staphylococcus aureus [13]): 2.7
log10CFU/ml (Staphylococcus aureus [14]): 3.8
AUBC (Staphylococcus aureus [15]): 124.7 log10CFU/ml.hr
Activity (Staphylococcus aureus [16]): inactive
log10CFU/ml (Staphylococcus aureus [17]): 4.2
Activity (Staphylococcus aureus [18]): inactive
Activity (Staphylococcus aureus [19]): inactive
fT>MIC (Staphylococcus aureus [20]): 31.2%
Time (Staphylococcus aureus [21]): 12 h
log10CFU/ml (Staphylococcus aureus [22]): 4.2
Time (Staphylococcus aureus [23]): 8 h
Drug uptake (Serum): 100 mg/L
log10CFU/ml (Staphylococcus aureus [24]): 8.3
AUBC (Staphylococcus aureus [25]): 30 log10CFU/ml.hr
MIC (Staphylococcus aureus [26]): 0.75 µg/mL (≈ 1.39 µM)

Reference: ChEMBL document CHEMBL1255300, “Pharmacodynamics of the antibacterial effect and emergence of resistance to tomopenem, formerly RO4908463/CS-023, in an in vitro pharmacokinetic model of Staphylococcus aureus infection” (Antimicrob Agents Chemother, 2008)
